Reference: the RNAGym collection of RNA variant scans (doi:10.1126/science.aae0568)
Variants at the floor of the assay were thinned out.

B1: tRNA (parent)
chain: GUUCCGUUGGCGUAAUGGUAACGCGUCUCCCUCCUAAGGAGAAGACUGCGGGUUCGAGUCCCGUACGGAACG

Variants of: B1
Assay: yeast fitness relative to wild type (ratio to wild type); higher = fitter; tRNA-Arg(CCU), competitive growth, 37 C, YPD
Method in brief: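 Variants of the tRNA-Arg(CCU) gene, chemically synthesised with a 3% per-site mutation rate at 69 sites, were placed at the native genomic locus in Saccharomyces cerevisiae. The pooled strains were competed in YPD at 37°C for 24 hours in six parallel replicates. Gene amplicons from the start population and from each end population were read by 100-nucleotide paired-end sequencing. Darwinian fitness relative to wild type came from changes in genotype frequencies; genotypes needed ≥ 100 starting reads, and estimates < 0.5 were set to 0.5.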

First: GUUCCGUUGGCGUAAUGGUAACGCGUCUCCCUCCUGAGGAGAAGAUUGCGGGUUCGAGUCCCGUACGGAACG [A36G C46U]
Second: GUUCCGUUGGCGUAAUGGUAACGCGUCUCCCUCCUGAGGAGACGGCUGCGGGUUCGAGUCCCGUACGGAACG [A36G A43C A45G]
The yeast fitness of the first is higher: 0.952 for the first, 0.906 for the second.

Compared with GUUCCGUUGGCGUAAUGGUAACGCGUCUCCCUCCUGAGGAGAAGACUGCGGGUUAGAGUCCCGUACGGUACG [A36G C55A A69U], GUUCCGUUGGCGUAAUGGUAACGCGUCUCCCUCCUGAGGAGAAGACUGUGGGUUCGACUCCCGUACGGAACG [A36G C49U G58C] is higher in yeast fitness: 0.635 for the first, 0.655 for the second.

GUUCCGUUGGCGUAAUGGUAACGCGUCUCCCUCCUGAGGAGAAGACUGCGGGUUCGCGUCCCGUUCGGAACG [A36G A57C A65U] and GUUCCGUUGGCGUAAUGGUAACGCGUCUCCCUCCUGAGGAGAAGACUGCGGGUUCGAGUCCCGUCCGCAACG [A36G A65C G68C] cannot be ordered by yeast fitness: no more than 0.5 for the first, no more than 0.5 for the second.

First: GUUCCGUUGGCGUAAUGGUAACGCGUCUCCCUCCUGAGGAGAGGACUGCGGGUUCGAGUCCCGUACGGAACG [A36G A43G]
Second: GUUCCGUUGGCGUAAUGGUAACGCGUCUCCCUCCUGAGGAGAUGACUGCGGGUUCGAGUCCCGUACGGAACG [A36G A43U]
The yeast fitness of the first is lower: 0.975 for the first, 1.01 for the second.

Compared with GUUCCGUUGGCGUAAUGGUAACGCGUCUCCCUCCUGAGGAGGAGAGUGCGGGUUCGAGUCCCGUACGGAACG [A36G A42G C46G], GUUCCGUUGGCGUAAUGGUAACGCGUCUCCCUCCUGAGGAGUAGACUGCGGGUUCGUGUCCCGUACGGAACG [A36G A42U A57U] is lower in yeast fitness: 0.698 for the first, no more than 0.5 for the second.

Compared with GUUCCGUUGGCGUAAUGGUAACGCGUCUCCCUCCUGAGGAGAAGACUGCGGGUUAGAGUCCCGUAAGGAACG [A36G C55A C66A], GUUCCGUUGGCGUAAUGGUAACGCGUCUCCCUCCUGAGGAGAAGUCUGCGGGUUCGAGUCCCGUUCGGAACG [A36G A45U A65U] is higher in yeast fitness: no more than 0.5 for the first, 0.572 for the second.

Going from GUUCCGUUGGCGUAAUGGUAACGCGUCUCCCUCCUGAGGAGAAGGCUGUGGGUUCGAGUCCCGUACGGAACG [A36G A45G C49U] to GUUCCGUUGGCGUAAUGGUAACGCGUCUCCCUCCUGAGGAGAAGACUGAGGGUUCGAGUCCCGUACGGAACG [A36G C49A], the yeast fitness rises from 0.578 to 0.799.

First: GUUCCGUUGGCGUAAUGGUAACGCGUCUCCCUCCUGAGGAGAAGACUGGGGGUUCGAGUCCCGUACGGAACG [A36G C49G]
Second: GUUCCGUUGGCGUAAUGGUAACGCGUCUCCCUCCUGAGGAGAAGACUGCGGGUUCGAGUCCCGUUCGGACCG [A36G A65U A70C]
The yeast fitness of the first is higher: 0.776 for the first, 0.684 for the second.

Compared with GUUCCGUUGGCGUAAUGGUAACGCGUCUCCCUCCUGAGGAGAAGACUGCGGGUUCGAGUCCCGUUCAGAACG [A36G A65U G67A], GUUCCGUUGGCGUAAUGGUAACGCGUCUCCCUCCUGAGGAGAAGAGUGUGGGUUCGAGUCCCGUACGGAACG [A36G C46G C49U] is higher in yeast fitness: 0.502 for the first, 0.763 for the second.

First: GUUCCGUUGGCGUAAUGGUAACGCGUCUCCCUCCUGAGGAGAAGACUGCGGGUUAGAGUUCCGUACGGAACG [A36G C55A C60U]
Second: GUUCCGUUGGCGUAAUGGUAACGCGUCUCCCUCCUGAGGAGACGACUGCGGGUUCGAGUCCCGCACGGAACG [A36G A43C U64C]
The yeast fitness of the first is lower: no more than 0.5 for the first, 0.687 for the second.

Compared with GUUCCGUUGGCGUAAUGGUAACGCGUCUCCCUCCUGAGGAGGAGACUGCGGGUUAGAGUCCCGUACGGAACG [A36G A42G C55A], GUUCCGUUGGCGUAAUGGUAACGCGUCUCCCUCCUGAGGAGAAGGCUGCGGGUUCGAGUCCCGUUCGGAACG [A36G A45G A65U] is higher in yeast fitness: no more than 0.5 for the first, 0.54 for the second.

Going from GUUCCGUUGGCGUAAUGGUAACGCGUCUCCCUCCUGAGGAGAAGACUGCGGGUUCGAGUCACGUACGGAACG [A36G C61A] to GUUCCGUUGGCGUAAUGGUAACGCGUCUCCCUCCUGAGGAGAAGACUGCGGGUUCGAGUCUCGUACGGAACG [A36G C61U], the yeast fitness rises from 0.766 to 0.891.

Compared with GUUCCGUUGGCGUAAUGGUAACGCGUCUCCCUCCUGAGGAGAAGACUGGGGGUUCGAGUCCCAUACGGCCCG [A36G C49G G63A A69C A70C], GUUCCGUUGGCGUAAUGGUAACGCGUCUCCCUCCUGAGGAGUAGACUGCGGGUUCGAGUCCCGUACGGAACG [A36G A42U] is higher in yeast fitness: no more than 0.5 for the first, 0.902 for the second.

Compared with GUUCCGUUGGCGUAAUGGUAACGCGUCUCCCUCCUGAGGAGAAGACUGUGGGUUCGAGUCUCGUACGGAACG [A36G C49U C61U], GUUCCGUUGGCGUAAUGGUAACGCGUCUCCCUCCUGAGAAGAAGACAGCGGGUUCGAGUCCCGUACGCAACG [A36G G39A U47A G68C] is lower in yeast fitness: 0.654 for the first, no more than 0.5 for the second.

GUUCCGUUGGCGUAAUGGUAACGCGUCUCCCUCCUGAGGAGAAGACUGUGGGUUCGAGUCCCGUAGGGAACG [A36G C49U C66G] and GUUCCGUUGGCGUAAUGGUAACGCGUCUCCCUCCUGAGGAAAAGACUGCGGGUUCGAGUGCCGUGCGGAACG [A36G G41A C60G A65G] cannot be ordered by yeast fitness: no more than 0.5 for the first, no more than 0.5 for the second.

Compared with GUUCCGUUGGCGUAAUGGUAACGCGUCUCCCUCCUGAGGAGAAGACUGCGGGUUCGAGUCCCGUCCGGAACG [A36G A65C], GUUCCGUUGGCGUAAUGGUAACGCGUCUCCCUCCUGAGGAGAAGACUGCGGGUUCGAGUCCCGUGCGGAACG [A36G A65G] is lower in yeast fitness: 0.9 for the first, 0.831 for the second.

First: GUUCCGUUGGCGUAAUGGUAACGCGUCUCCCUCCUGACGAGAAGACUGCGGCUUCGUGUCCCGUACGGUGCG [A36G G38C G52C A57U A69U A70G]
Second: GUUCCGUUGGCGUAAUGGUAACGCGUCUCCCUCCUGAGGAGAAGACUGCGGGUUCGAGUCGCGUACGGACCG [A36G C61G A70C]
The yeast fitness of the first is lower: no more than 0.5 for the first, 0.661 for the second.

Compared with GUUCCGUUGGCGUAAUGGUAACGCGUCUCCCUCCUGAGGACAAGACUGCGGGUUCGAGUCCCGUACGGAACG [A36G G41C], GUUCCGUUGGCGUAAUGGUAACGCGUCUCCCUCCUGAGGAGAAGACUGCGGGUUCGAGUCCCGUACGGCACG [A36G A69C] is higher in yeast fitness: 0.955 for the first, 1.05 for the second.

For GUUCCGUUGGCGUAAUGGUAACGCGUCUCCCUCCUGAGGAGAAGACUGCGGGUUCGAGUCCCGUACGGUACG [A36G A69U], the yeast fitness was 1.02.
